From PubChem BioAssay
A selection: hits, their analogues and other compounds. The true share with any hit is near 3.3%.
FGF22 binding: shifts melting point of recombinant human FGF22. AID 651658. Q9HCT0. recombinant FGF22 thermal shift, SYPRO orange fluorescence; percent of sucrose octasulfate shift, DMSO zero. 1.5% of 340,000 active. activity (Tm shift, normalised), % at 9.99 µM;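 active = mean Tm shift, scaled 0 neutral to 100 positive control, at about 1.3% or above, every replicate too, limit read from the data; inconclusive = no clear call, values can overlap the other calls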
Target sequence (Q9HCT0 whole entry, looked up): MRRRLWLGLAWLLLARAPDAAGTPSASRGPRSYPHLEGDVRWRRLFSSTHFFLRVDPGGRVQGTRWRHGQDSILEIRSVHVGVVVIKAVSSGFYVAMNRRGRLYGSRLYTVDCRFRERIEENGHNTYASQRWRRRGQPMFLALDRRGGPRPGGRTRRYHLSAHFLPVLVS
PglD inh: inhibitors of Campylobacter jejuni PglD acetyltransferase; purified PglD enzyme, DTNB colorimetric CoA detection; 0.098% of 360,000 active; AID 602405; inhibition, % at 12.5 µM; in the data active = inhibition above about 16%, passing the limit was not always enough; inconclusive = no clear call, values can overlap the other calls
Xi reactivation: X-chromosome reactivation activator; XiGFP mouse fibroblasts, % GFP-positive cells imaging, 3 d; cells co-treated with 5-aza-dC sensitizer; scaled so ellipticine positive control = 100%; activation, % at 7.58 µM; 0.055% of 360,000 active; AID 743238;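 active = mean normalized replicate activation at least 10% and every replicate at or above 10%; inconclusive = only one of the two criteria met; inactive = mean below 10% and not all replicates reach 10%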;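 also: 0% = median of on-plate neutral control wells and 100% = ellipticine 6 µM median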
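System: 68-5-11 XiGFP fibroblast line; Timing: 3 days compound exposure; Compound dosing: one concentration, pinned; Benchmarks: positive control ellipticine, 6 µM final; Buffer or medium: DMEM containing 5-aza-dC.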
Statin myotox sup: suppression of simvastatin myotoxicity; 0.78% of 330,000 active; C2C12 myotubes + simvastatin, ATP luminescence, 48 h; scaled: DMSO 0, geranylgeraniol control 100; rescue of ATP level, % at 7.49 µM;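 active = mean ATP rescue above about 67%, or every replicate alone reaching that limit, limit read from the data, passing the limit was not always enough; inconclusive = no clear call, values can overlap the other calls; inactive = mean under the limit and some replicate under it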;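 also: myotubes were challenged with 10 µM simvastatin during compound exposure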
DENV2 CPE: inhibitors of DENV2 cytopathic effect; DENV2-infected cells, cytopathic effect rescue, plate reader; CPE inhibition, % at 9.99 µM; 1.7% of 350,000 active; in the data active = CPE inhibition above about 20%, passing the limit was not always enough; inconclusive = no clear call, values can overlap the other calls; tested in BHK-21 cells;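 also: 0% = median of neutral control wells and 100% = median of positive control wells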
E-sel inducer: E-selectin induction on HUVECs; activation, % at 7.58 µM; P16581; 0.37% of 260,000 active; HUVEC E-selectin immunofluorescence imaging; normalized: neutral wells 0, TNF-alpha wells 100;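 active = mean E-selectin-positive cell signal at least 10% of the positive control, reached in at least 60% of replicates, without over 20% cell loss; inconclusive = no rule given, readout overlaps actives, possibly toxicity-flagged; inactive = the rest, including those meeting only one limit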
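Assay system: HUVEC, human umbilical vein endothelial cells / Amount: 3,000 HUVEC/well / Controls: TNF-alpha positive control, DMSO neutral control / Compound dosing: single concentration / Medium: EGM-2 over gelatin coat / Evaluation: percent E-selectin-positive cells / Signal: immunofluorescence imaging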
* = called active by the depositor; ? = inconclusive; · = no result given.

SMILES	FGF22 binding	PglD inh	Xi reactivation	Statin myotox sup	DENV2 CPE	E-sel inducer
Cn1c(CSc2ncccn2)nnc1SCC(=O)N1CCCCC1	·	-0.5	·	-0.7	·	·
Cc1sc2nc3ccc(N4CCCCC4)nn3c(=O)c2c1C	·	4.0	·	112.9*	·	·
O=C(Cc1cccnc1)N1[C@@H](CO)[C@@H]2c3ccccc3NC[C@@H]21	-0.3	0.1	0.0	-1.8	23.5*	0.4
CC1(C)Cc2ccccc2C(C(=O)c2ccccc2)=N1	-0.3	3.0	0.3	39.3	-1.7	-0.2
COC(=O)c1ccc(NC(=O)C2C3C=CC(O3)C2C(=O)O)cc1 (configuration not stated)	·	-2.5	·	90.5*	·	·
C[C@H]1CCC[C@]2(O[C@H](CCO)C[C@H](O)[C@H]2O)O1	-0.1	-1.4	0.4	·	5.8	0.0
CO[C@H]1CN(C)C(=O)c2cc(NC(=O)C3CCC3)ccc2OC[C@@H](C)N(Cc2cccnc2)C[C@H]1C	-0.4	-1.2	0.4	12.3	-6.5	0.1
CCNC(=O)CC1SC(=Nc2ccc(C)cc2)N(CC)C1=O (configuration not stated)	·	-3.3	·	-1.1	·	·
C[C@H]1CN([C@@H](C)CO)C(=O)Cc2cc(NC(=O)Cc3cn(C)c4ccccc34)ccc2O[C@H]1CN(C)Cc1ccc(Cl)c(Cl)c1	-0.2	3.7	0.5	60.3	4.4	-8.1
COc1ccc(S(=O)(=O)Nc2ccc3c(c2)C(=O)N([C@@H](C)CO)C[C@@H](C)[C@@H](CN(C)S(=O)(=O)c2ccc(F)cc2)OCCCC[C@@H](C)O3)cc1	-1.0	3.2	0.2	133.5*	2.0	0.1
CCc1cnc(N2[C@H](C#N)[C@@H](c3ccccc3C3=CCCC3)[C@@H]2CO)s1	·	·	0.2	·	·	·
COc1ccc(NC(=O)Nc2ccc3c(c2)C(=O)N([C@H](C)CO)C[C@H](C)[C@@H](CN(C)CC2CCCCC2)O3)cc1	0.6	-7.5	0.4	-8.2	-1.9	-4.9
C[C@@H]1CN([C@H](C)CO)C(=O)c2cccc(NC(=O)Nc3ccccc3)c2O[C@@H]1CN(C)Cc1ccc2c(c1)OCO2	-0.1	·	-1.3	-12.2	?	-3.0
Cc1noc(C)c1NC(=O)Nc1ccc2c(c1)C(=O)N([C@H](C)CO)C[C@@H](C)[C@H](CN(C)Cc1ccc(Cl)c(Cl)c1)OCCCC[C@H](C)O2	0.3	-3.4	0.3	·	23.3*	-0.1
COc1cccc(CNC(=O)C[C@H]2CC[C@@H]3[C@H](COc4ccc(NC(C)=O)cc4C(=O)N3C)O2)c1	0.2	-1.8	0.2	1.0	1.3	-0.1
Cc1cc(C)c(C(=O)COC(=O)c2cccnc2Cl)c(C)c1	43.5*	·	0.3	·	-3.0	-0.8
COC(=O)c1cn(C(=O)c2cc(OC)c(OC)c(OC)c2)c2ccccc12	-0.1	-4.5	0.3	-5.1	4.4	0.0
CCC(C)NC(=S)N1CCN(Cc2ccc3c(c2)OCO3)CC1 (configuration not stated)	43.0*	·	0.1	·	-2.6	·
C[C@H](CO)N1C[C@H](C)[C@H](CN(C)Cc2ccc(C(=O)O)cc2)OCCCC[C@H](C)Oc2ccc(NC(=O)CCCN(C)C)cc2C1=O	0.6	2.8	0.0	·	30.2*	-0.1
CC1(C(=O)Nc2ccc3c(c2)OCO3)Cc2c(-c3ccc4c(c3)OCO4)ccnc2O1 (configuration not stated)	0.3	-1.8	0.2	-49.2	-0.2	1.2
CNC[C@H]1Oc2ccc(NC(=O)Cn3cnnn3)cc2C(=O)N([C@@H](C)CO)C[C@H]1C	-0.2	-1.8	-0.2	29.2	31.7*	-0.1
C=CCn1c(=O)c2c(nc3n2CC(C)CN3Cc2ccccc2)n(C)c1=O (configuration not stated)	0.0	5.8	0.0	5.7	-1.4	·
COc1ccc(OC)c(S(=O)(=O)N2CCC(C(=O)Nc3ccccc3)CC2)c1	42.7	-3.5	0.2	91.4*	-4.7	·
C[C@H]1CN([C@@H](C)CO)C(=O)Cc2cc(NC(=O)Nc3cccc4ccccc34)ccc2O[C@H]1CN(C)Cc1ccc(C(=O)Nc2ccccc2N)cc1	0.0	·	-0.7	·	6.4	9.1
CCS(=O)(=O)Nc1ccc2c(c1)C(=O)N(C)[C@@H]1CC[C@H](CC(=O)NC3CCCCC3)O[C@H]1CO2	0.1	-0.9	0.0	6.9	76.3*	-0.2
SMILES	FGF22 binding	PglD inh	Xi reactivation	Statin myotox sup	DENV2 CPE	E-sel inducer
CC(=O)CCc1c[nH]c2c(C(=O)O)cccc12	·	2.6	·	103.8*	·	·
O=C(CN1CCN(c2ccccn2)CC1)Nc1ccc(F)cc1	·	5.4	·	115.7*	·	·
COC(=O)[C@@]12C[C@@H](CC(=O)NCc3cccc(C(F)(F)F)c3)C(=O)N(Cc3cccc4ccccc34)C1=CCC(C)(C)C2	23.4*	·	0.2	·	-1.5	0.8
C[C@@H]1CCCCO[C@@H](CN(C)S(=O)(=O)c2ccc(Cl)cc2)[C@H](C)CN([C@H](C)CO)C(=O)c2cc(NS(=O)(=O)c3cccs3)ccc2O1	0.0	0.5	0.0	·	-3.7	-0.3
COc1ccc(S(=O)(=O)Cc2ccc(C(=O)NC3CC3)o2)cc1	0.0	-1.7	0.3	-6.4	24.5*	·
O=C(NN1C(=O)c2ccccc2C1=O)C1CC2CCC1C2 (configuration not stated)	0.3	·	-0.1	5.0	-6.4	-0.1
C[C@@H]1CN([C@H](C)CO)C(=O)c2cc(NC(=O)C3CCCCC3)ccc2O[C@@H](C)CCCCO[C@@H]1CN(C)S(=O)(=O)c1ccc(F)cc1	·	3.9	0.1	·	-11.4	-0.1
COc1ccc(NC(=O)N2CCC3(CC2)CN(C(=O)CN2CCOCC2)[C@@H](CO)c2[nH]c4cc(OC)ccc4c23)cc1	0.1	·	0.0	·	24.8*	0.1
COc1ccccc1NC(=O)CCCc1nc(-c2ccc(OC)c(OC)c2)no1	-0.1	1.2	0.0	-3.3	-2.8	2.2
C[C@H](CO)N1C[C@H](C)[C@@H](CN(C)S(C)(=O)=O)Oc2ccc(NS(=O)(=O)c3ccccc3)cc2CC1=O	-0.2	-1.6	0.1	1.0	70.2*	0.7
COc1ccc(COC(=O)C2=C(C)NC(=O)NC2c2ccc(F)cc2)cc1 (configuration not stated)	0.1	-3.2	0.1	13.7	60.8*	·
